Published values collected from several papers.
MAPK14: Mitogen-activated protein kinase 14 (MAPK14, Homo sapiens, UniProt Q16539)

| SMILES | target | read-out | mode | technique | tested at | endpoint | value |
| --- | --- | --- | --- | --- | --- | --- | --- |
| O=C(N[C@H]1CCCCC/C=C\C2C[C@@]2(C(=O)O)NC(=O)[C@@H]2C[C@@H](Oc3ccncc3)CN2C1=O)OC1CCCC1 (some centres unmarked) | MAPK14 | binding |  | competition with immobilised ligand | 1 µM | remaining binding | 94% |
| Cc1ccc(C(=O)Nc2ccc(CN3CCN(C)CC3)c(C(F)(F)F)c2)cc1C#Cc1cnc2cccnn12 | MAPK14 | enzyme activity | inhibitor |  | 23.5 nM | remaining activity | 29% |
| CC(C)(C)c1nc2c(s1)c1nc(N)ncc1c1ccc(NS(=O)(=O)c3c(F)cccc3F)c(F)c12 | MAPK14 | enzyme activity | inhibitor | radiometric | 1 µM | remaining activity | 96% |
| CNC(=O)c1cc(Oc2ccc(NC(=O)Nc3ccc(Cl)c(C(F)(F)F)c3)cc2)ccn1 | Mitogen-activated protein kinase 14 (MAPK14, Homo sapiens, UniProt Q16539, T106M) | enzyme activity | inhibitor |  | 0.3 µM | inhibition | 59% |
| COc1ccc2c(c1)O[C@@H](c1ccc(OC)c(OC)c1)C[C@H]2NC(=O)C1(c2ccc3c(c2)OC(F)(F)O3)CC1 | MAPK14 | cell-free assay |  | competition with immobilised ligand | 1 µM | remaining binding | 99% |
| CC(C)c1ccc(NC(=O)c2cccs2)c(-c2nc3ccccc3[nH]c2=O)c1 | MAPK14 | enzyme activity | inhibitor |  | 1 µM | activity vs control | 102% |
| COc1cc(Nc2cnc(C#N)c(O[C@H](C)CN(C)C)n2)ncc1-c1cnn(C)c1 | MAPK14 | enzyme activity | inhibitor | radiometric | 1 µM | remaining activity | 102% |
| Nc1nc(Nc2ccccc2)sc1C(=O)c1c(F)cccc1F | MAPK14 | enzyme activity | inhibitor |  | 10 µM | remaining activity | 8% |
| Cc1c(C(=O)O)cc(-c2ccc(C3CCNCC3)cc2)c2ccc(-c3ccc(C(F)(F)F)cc3)cc12 | MAPK14 | binding |  | competition with immobilised ligand | 1 µM | remaining binding | 100% |
| O=C1Nc2ccc(Cl)cc2C1=Cc1cc(Cl)c(O)c(Cl)c1 | MAPK14 | cell-free assay |  |  | 0.5 µM | remaining signal | 74.6% |
| O=C(NC[C@@H]1[C@H]2CN(C(=O)OCc3cc(C(F)(F)F)cc(C(F)(F)F)c3)C[C@@H]12)c1ccc2[nH]nnc2c1 | MAPK14 | cell-free assay |  | competition with immobilised ligand | 1 µM | remaining binding | 100% |
| c1ccc(CNc2nc(N3CCOc4ccccc43)nc3c2CCCC3)cc1 | MAPK14 | target engagement in cells | inhibitor | chemoproteomics | 20 mM | inhibition | 6.3% |
| Cc1cc(NC(=O)c2cccc(S(F)(F)(F)(F)F)c2)cc(-n2ccn3nc(-c4cccnc4)cc23)c1 | MAPK14 | cell-free assay |  | competition with immobilised ligand | 1 µM | remaining binding | 100% |
| Cc1ccc(Nc2nccc(N(C)c3ccc4c(C)n(C)nc4c3)n2)cc1S(N)(=O)=O | MAPK14 | enzyme activity | inhibitor |  | 10 µM | inhibition | 62% |
| O=C(Nc1cnn(-c2csc(C(=O)NC3COC3)c2)c1)Nc1c(F)cccc1Cl | MAPK14 | enzyme activity | inhibitor |  | 5 µM | remaining activity | 105% |
| C#Cc1cccc(Nc2ncnc3cc(OCCOC)c(OCCOC)cc23)c1 | MAPK14 | cell-free assay |  |  | 0.5 µM | remaining signal | 95.3% |
| CN(C)C1CCN(CC#Cc2nn(C3CCCC3)c3nc(NCc4ccccc4)ncc23)C1 (centres unmarked) | MAPK14 | enzyme activity | inhibitor | FRET | 0.1 µM | inhibition | 8% |
| CC1=C(C#N)[C@@H](c2ccc3[nH]nc(C)c3c2)C(C#N)=C(c2ccc(Cl)cc2)N1 | MAPK14 | cell-free assay |  | competition with immobilised ligand | 1 µM | remaining binding | 100% |
| CCN(CC)CCNC(=O)c1c(C)[nH]c(/C=C2\C(=O)Nc3ccc(F)cc32)c1C | MAPK14 | enzyme activity | inhibitor |  | 0.3 µM | inhibition | -11% |
| N#CCCc1ccc2c(c1)-c1[nH]c3ccc([N+](=O)[O-])cc3c1CC(=O)N2 | MAPK14 | cell-free assay |  |  | 0.5 µM | remaining signal | 91.8% |
